The list is not random: actives were taken first. Their share in the collection is about 12%.
ROMK mod: modulates human ROMK potassium channel activity; P48048; Tet-inducible ROMK, thallium flux fluorescence; actives lie on both sides; B-score at 10 µM; 130,000 tested, 2% active;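 active = signal ratio slope over the read window, or its plate-corrected B-score, at least 3 SD from the plate mean, either direction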;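 note: B-score of the F/F0 ratio slope over 7 to 12 s after thallium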
Target sequence (P48048 whole entry, looked up): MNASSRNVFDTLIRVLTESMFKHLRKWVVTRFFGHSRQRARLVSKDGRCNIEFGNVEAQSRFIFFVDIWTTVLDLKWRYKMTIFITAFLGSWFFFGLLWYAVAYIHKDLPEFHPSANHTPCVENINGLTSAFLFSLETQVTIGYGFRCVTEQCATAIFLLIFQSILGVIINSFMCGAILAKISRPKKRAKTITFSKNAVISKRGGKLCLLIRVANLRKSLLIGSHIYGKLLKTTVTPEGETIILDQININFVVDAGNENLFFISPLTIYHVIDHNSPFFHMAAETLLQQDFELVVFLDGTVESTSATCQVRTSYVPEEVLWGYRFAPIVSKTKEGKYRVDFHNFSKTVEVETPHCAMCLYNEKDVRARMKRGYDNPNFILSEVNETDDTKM
Cl transport mod: modulates chloride dependent transport by human KCC2 | KCC2 cells, thallium flux FluoZin-2 fluorescence | B-score of Tl+ flux slope (higher = more flux/activation; lower = inhibition) at 10 µM | 190,000 tested, 2.2% active;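 active = thallium flux slope and its plate-corrected score both differing from the plate sample mean at a set confidence after two filtering rounds, in either direction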;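 note: slope of fluorescence scaled to starting intensity during 10 to 20 s after thallium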
Diaph act CS: diaphorase activation or chemical reduction counter-screen; 190,000 tested, 0.005% active; activation factor at 20 µM; Diaphorase/resazurin coupled assay, resorufin fluorescence, 16 min; stronger effect = higher value; 1 = vehicle wells, 0 = NADH-free wells;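 active = diaphorase activity raised at least twofold by the compound at 20 µM; inactive = activation factor below 2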
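Assay system: bacterial diaphorase enzyme (C. kluyveri) / Input: enzyme 0.07 U/mL final / Medium: 50 mM HEPES pH 7.4 with 4.542 mM MgCl2, 0.005% Tween 20 / Doses: single compound dose of 20 µM, 1% DMSO final / Incubation: 16 min enzyme reaction, ambient temperature / Signal: fluorescence, excitation 544 nm and emission 590 nm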
WT yeast gro inh: growth inhibition of WT yeast, mitochondrial fusion screen | mitochondrial fusion phenotypic screen, WT strain | inhibition, % at 10 µM | 190,000 tested, 2.1% active | AID 1362; in the data active = inhibition above about 58%; tested in S. cerevisiae
Diaphorase inh: inhibits diaphorase or chemically oxidizes, flagging diaphorase assay artifacts; inhibition, % at 20 µM; diaphorase resazurin-to-resorufin fluorescence, NADH, 16 min; bacterial (C. kluyveri) enzyme, not human; AID 1217; 190,000 tested, 0.69% active;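 active = primary screen inhibition at 20 µM above a set limit, cut at about 50% in these data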;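 note: plate controls were DMSO with full reaction for no effect and wells lacking NADH for full effect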
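System: Diaphorase enzyme from Clostridium kluyveri | Amount: Enzyme working solution with 0.14 U/mL diaphorase | Benchmarks: No-NADH positive control and DMSO neutral control | Signal: Fluorescence of resorufin formed from resazurin, Ex 544/Em 590 nm | Schedule: 16-min room-temperature incubation before reading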
L major viab: reduces viability of Leishmania major promastigotes | AID 1063 | 200,000 tested, 9% active | inhibition, % at 10 µM | resazurin fluorescence viability; in the data active = inhibition above about 50%;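 note: promastigotes grown with compound for 44 hours at 28 °C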
Starred values were filed as active, the others as inactive.

For CC(C)NC(=O)CCCOc1ccc(Cl)cc1Cl the results were ROMK mod -0.467, Cl transport mod 0.652, Diaph act CS 1.1, WT yeast gro inh -16.2, Diaphorase inh -11.1 and L major viab -1.3.
Screening Cc1cccc(OCC(=O)Nc2ccc3nc(C)sc3c2)c1 returned ROMK mod 0.493, Cl transport mod 0.0196, Diaph act CS 1.1, WT yeast gro inh 59.4*, Diaphorase inh -7.3 and L major viab 14.9.
For Cc1ccsc1/C=N/N1CCN(c2ccccc2)CC1 the results were Diaph act CS 1, WT yeast gro inh -1.8, Diaphorase inh -2.4 and L major viab 52.6*.
COc1ccc(C(=O)N2c3ccccc3C=CC2C#N)cc1 (stereo not given) was read as Cl transport mod -0.132, Diaph act CS 0.8, WT yeast gro inh -19.8, Diaphorase inh 18.1 and L major viab -1.4.
COc1cc(/C=N/Nc2ccc(Cl)cc2)ccc1OC(=O)c1cccs1 was read as ROMK mod 0.0271, Cl transport mod 0.413, Diaph act CS 0.8, WT yeast gro inh 54.3, Diaphorase inh 24.3 and L major viab -2.3.
`Cc1ccc2cc(/C=N/Nc3nc4ccccc4[nH]3)c(Cl)nc2c1` gave Cl transport mod 0.00464, Diaph act CS 1, WT yeast gro inh 59.2*, Diaphorase inh 3.0 and L major viab 11.7.
For COc1ccc(-c2cc(C(=O)O)c3sc(N4CCCCC4)nc3n2)cc1OC the results were ROMK mod 0.457, Cl transport mod -0.253, Diaph act CS 0.5, WT yeast gro inh -8.2, Diaphorase inh 47.6 and L major viab 51.8*.
`O=C(NNC(=O)c1ccccc1-c1ccccc1C(=O)O)c1cccc([N+](=O)[O-])c1` gave ROMK mod 0.113, Cl transport mod 1.03, Diaph act CS 0.9, WT yeast gro inh -4.6, Diaphorase inh 9.4 and L major viab -7.5.
Cc1ccc(Cl)cc1N1CCN(C(=S)NCCc2ccccc2)CC1 was read as ROMK mod -1.53, Cl transport mod 0.0736, Diaph act CS 0.9, WT yeast gro inh 66.2*, Diaphorase inh 14.4 and L major viab 0.5.
CSC(=NCc1cccnc1)NS(=O)(=O)c1cccs1 was read as Cl transport mod -0.253, Diaph act CS 0.3, WT yeast gro inh -14.2, Diaphorase inh 73.6* and L major viab -7.1.
For COc1ccc(C(=O)C[n+]2cccc(C)c2C)cc1[N+](=O)[O-] the results were Cl transport mod 0.841, Diaph act CS 1.1, WT yeast gro inh -3.7, Diaphorase inh -14.4 and L major viab -6.9.
Screening CCCNS(=O)(=O)c1ccc(CCC(=O)Nc2cc(Cl)ccc2Oc2ccccc2)cc1 returned Cl transport mod -2.23, Diaph act CS 0.7, WT yeast gro inh 8.1, Diaphorase inh 30.4 and L major viab 3.0.
O=C(COc1ccc(Br)cc1Cl)NC(=O)NCc1ccccc1 was read as Cl transport mod 1.36, Diaph act CS 0.9, WT yeast gro inh 3.1, Diaphorase inh 14.1 and L major viab 54.5*.
O=C(Cn1nc(-c2ccccc2Cl)ccc1=O)Nc1ccc(Br)cc1 was read as ROMK mod -0.754, Cl transport mod -0.751, Diaph act CS 0.7, WT yeast gro inh 48.4, Diaphorase inh 33.8 and L major viab -7.5.
Screening CSc1nnc2c(n1)OC1(Nc3ccccc3-2)C(=O)Nc2ccccc21 (stereo not given) returned ROMK mod -0.659, Cl transport mod -2.57, Diaph act CS 0.9, WT yeast gro inh -2.9, Diaphorase inh 9.6 and L major viab -3.9.
For CN(C)C(CNC(=S)Nc1cccc(Cl)c1)c1cccnc1 (stereo not given) the results were ROMK mod 0.816, Cl transport mod 0.793, Diaph act CS 0.9, WT yeast gro inh -9.2, Diaphorase inh 7.2 and L major viab 3.0.
Screening CCOC(=O)N1CCN(c2ncc(C(F)(F)F)cc2Cl)CC1 returned ROMK mod -0.302, Cl transport mod 0.0188, Diaph act CS 0.8, WT yeast gro inh 18.1, Diaphorase inh 15.8 and L major viab -0.9.
For Cn1nc(C(F)(F)F)c(C#N)c1N1CCN(c2ccc(F)cc2)CC1 the results were ROMK mod -1.7, Cl transport mod -0.781, Diaph act CS 0.9, WT yeast gro inh 4.4, Diaphorase inh 9.7 and L major viab 46.8.
`CC1CCCCC1NCC#CCOc1ccc(Cl)cc1` (stereo not given) gave ROMK mod -1.69, Cl transport mod -0.287, Diaph act CS 1, WT yeast gro inh 20.3, Diaphorase inh -2.4 and L major viab 83.0*.
For Nc1ccc(-c2ccc(C(=O)O)s2)cn1 the results were ROMK mod 0.295, Cl transport mod -0.762, Diaph act CS 0.9, WT yeast gro inh 9.7, Diaphorase inh 7.6 and L major viab -0.3.
For Cc1ccc(CN2CCN(/N=C/c3ccc(C(=O)O)cc3)CC2)c(C)c1 the results were ROMK mod -0.097, Cl transport mod 0.798, Diaph act CS 1.1, WT yeast gro inh -1.1, Diaphorase inh -9.7 and L major viab 5.8.
Screening CN(C)c1ccc(C=Nc2ccc(N(C)C)cc2)cc1 returned Cl transport mod -0.767, Diaph act CS 0.7, WT yeast gro inh 21.0, Diaphorase inh 33.0 and L major viab 71.1*.
COc1cccc(OCC(=O)Nc2cc(Cl)ccc2Oc2ccccc2)c1 was read as ROMK mod 0.0255, Cl transport mod 0.286, Diaph act CS 1, WT yeast gro inh 32.9, Diaphorase inh 2.8 and L major viab 95.4*.
O=C(c1c[nH]c2ccccc12)C(O)C(c1ccccc1)N1CCOCC1 (stereo not given) was read as Cl transport mod 0.914, Diaph act CS 0.9, WT yeast gro inh 6.7, Diaphorase inh 12.2 and L major viab -0.4.
For O=C1CSC(=S)N1c1cccnc1 the results were Cl transport mod 0.756, Diaph act CS 1.1, WT yeast gro inh 3.4, Diaphorase inh -5.4 and L major viab -5.8.
For COc1ccc(C(=O)Oc2c(CN3CCOCC3)cc(Cl)c3cccnc23)cc1OC the results were Cl transport mod 0.59, WT yeast gro inh 22.7 and L major viab 96.6*.
`Cc1cccc(C)c1OCC(O)CN(Cc1ccccc1O)C1CCCCC1` (stereo not given) gave ROMK mod -0.01, Cl transport mod 0.0281, Diaph act CS 1, WT yeast gro inh 24.3, Diaphorase inh 2.4 and L major viab 94.0*.
Screening Cn1cc(CN2CCCC(CO)(Cc3ccccc3)C2)cn1 (stereo not given) returned ROMK mod 0.0117, Cl transport mod 2.26, Diaph act CS 0.8, WT yeast gro inh -2.1, Diaphorase inh 21.0 and L major viab 76.8*.
Screening COCC(C)OC(=O)c1c(N)n(-c2ccc(OC)c(OC)c2)c2nc3ccccc3nc12 (stereo not given) returned Cl transport mod 1.68.

Screening results: PubChem BioAssay, several laboratories
